Experimental data from ChEMBL document CHEMBL2203056, “Antimutagenic thio compounds from Sisymbrium officinale” (J Nat Prod, 2012).

Legend:
[1] = Cytotoxicity against Escherichia coli WP2 (trpE65 deltauvrApKM101) assessed as cell viability up to 10 to 300 ug/mL after 72 hrs in presence of 25 ug/plate 2-aminofluorene and metabolic activation system S9; assay type: ADME, organism-based; conditions: read-out: Activity
[2] = Cytotoxicity against Escherichia coli WP2 (trpE65 deltauvrA) assessed as cell viability up to 10 to 300 ug/mL after 72 hrs in presence of 25 ug/plate 2-aminofluorene and metabolic activation system S9; assay type: ADME, organism-based; conditions: read-out: Activity
[3] = Cytotoxicity against Escherichia coli WP2 (trpE65) assessed as cell viability up to 10 to 300 ug/mL after 72 hrs in presence of 25 ug/plate 2-aminofluorene and metabolic activation system S9; assay type: ADME, organism-based; conditions: read-out: Activity
In short: (§1)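 Viability check on the antimutagenicity mixtures. Culture, mutagen (MMS 1700 μg/plate; 2AA or 2AF 25 μg/plate with S9 mix), test substance and S9 mix or 0.1 M phosphate buffer were shaken 30 min at 37 °C. Mixtures were diluted to 2 × 10^3 cells/mL, plated in top agar on nutrient agar and incubated 72 h at 37 °C. Colonies counted and compared with the solvent-only negative control.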

[4] = Cytotoxicity against Escherichia coli WP2 (trpE65 deltauvrApKM101) assessed as cell viability up to 10 to 300 ug/mL after 72 hrs in presence of 25 ug/plate 2-aminoanthracene and metabolic activation system S9; assay type: ADME, organism-based; conditions: read-out: Activity; in short: as §1
[5] = Cytotoxicity against Escherichia coli WP2 (trpE65 deltauvrA) assessed as cell viability up to 10 to 300 ug/mL after 72 hrs in presence of 25 ug/plate 2-aminoanthracene and metabolic activation system S9; assay type: ADME, organism-based; conditions: read-out: Activity; in short: as §1
[6] = Cytotoxicity against Escherichia coli WP2 (trpE65) assessed as cell viability up to 10 to 300 ug/mL after 72 hrs in presence of 25 ug/plate 2-aminoanthracene and metabolic activation system S9; assay type: ADME, organism-based; conditions: read-out: Activity
[7] = system: Escherichia coli; experiment: Antimutagenic activity in Escherichia coli WP2 (trpE65) assessed as maximal inhibition of 2-aminofluorene-induced mutagenic effect at 10 to 300 ug/plate after 72 hrs in presence of metabolic activation system S9 by Ames test; assay type: functional
In short: (§2)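 Preincubation Ames test with E. coli WP2 strains, from 16 h overnight cultures at 37 °C (about 2 × 10^9 bacteria/mL). Culture, mutagen, test substance (DMSO, 2% v/v vehicle) and either S9 mix (phenobarbital/β-naphthoflavone-induced rat liver) or 0.1 M phosphate buffer were shaken 30 min at 37 °C. Mutagens were MMS 1700 μg/plate without S9, and 2AA or 2AF 25 μg/plate with S9. Then top agar with 0.5 mM tryptophan on minimal agar, 72 h at 37 °C; tryptophan-independent revertants scored. Inhibition = 100 − (T/M × 100). Triplicates, at least two experiments.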

[8] = system: Escherichia coli; experiment: Antimutagenic activity in Escherichia coli WP2 (trpE65 deltauvrApKM101) assessed as maximal inhibition of 2-aminoanthracene-induced mutagenic effect at 10 to 300 ug/plate after 72 hrs in presence of metabolic activation system S9 by Ames test; assay type: functional; in short: as §2
[9] = system: Escherichia coli; experiment: Antimutagenic activity in Escherichia coli WP2 (trpE65 deltauvrA) assessed as maximal inhibition of 2-aminoanthracene-induced mutagenic effect at 10 to 300 ug/plate after 72 hrs in presence of metabolic activation system S9 by Ames test; assay type: functional; in short: as §2
[10] = Cytotoxicity against Escherichia coli WP2 (trpE65 deltauvrApKM101) assessed as cell viability up to 10 to 300 ug/mL after 72 hrs in presence of 1700 ug/plate methyl methane sulfonate; assay type: organism-based; conditions: Escherichia coli WP2 (trpE65 deltauvrApKM101) cells, read-out: Activity; in short: as §1
[11] = Cytotoxicity against Escherichia coli WP2 (trpE65 deltauvrA) assessed as cell viability up to 10 to 300 ug/mL after 72 hrs in presence of 1700 ug/plate methyl methane sulfonate; assay type: organism-based; conditions: Escherichia coli WP2 (trpE65 deltauvrA) cells, read-out: Activity; in short: as §1
[12] = Cytotoxicity against Escherichia coli WP2 (trpE65) assessed as cell viability up to 10 to 300 ug/mL after 72 hrs in presence of 1700 ug/plate methyl methane sulfonate; assay type: organism-based; conditions: Escherichia coli WP2 (trpE65) cells, read-out: Activity; in short: as §1
[13] = system: Escherichia coli; experiment: Antimutagenic activity in Escherichia coli WP2 (trpE65 deltauvrApKM101) assessed as maximal inhibition of methyl methane sulfonate-induced mutagenic effect at 10 to 300 ug/plate after 72 hrs in absence of metabolic activation system S9 by Ames test; assay type: functional; in short: as §2
[14] = system: Escherichia coli; experiment: Antimutagenic activity in Escherichia coli WP2 (trpE65 deltauvrA) assessed as maximal inhibition of methyl methane sulfonate-induced mutagenic effect at 10 to 300 ug/plate after 72 hrs in absence of metabolic activation system S9 by Ames test; assay type: functional; in short: as §2
[15] = system: Escherichia coli; experiment: Antimutagenic activity in Escherichia coli WP2 (trpE65) assessed as maximal inhibition of methyl methane sulfonate-induced mutagenic effect at 10 to 300 ug/plate after 72 hrs in absence of metabolic activation system S9 by Ames test; assay type: functional; in short: as §2
[16] = Solubility of the compound up to 110 ug/mL; assay type: physicochemical
In short: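 Compounds dissolved in DMSO by sonication, stock up to 12 mg/mL. Insolubility in the final assay mixture judged as a precipitate visible to the unaided eye.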

Work on `CC(C)/C(=N/OS(=O)(=O)O)S[C@@H]1O[C@H](CO)[C@@H](O)[C@H](O)[C@H]1O` [GLUCOPUTRANJIVIN] yielded a viability at 72 h [1] of 93%, a viability at 72 h [2] of 77% and a viability at 72 h [3] of 77%. It also gave a viability at 72 h [4] of 93%, a viability at 72 h [5] of 77% and a viability at 72 h [6] of 77%. The “inhibition (INH)” value [7] was 61.6%, the “inhibition (INH)” value [8] was 21.5% and the “inhibition (INH)” value [9] was 80.1%. For the same compound, the viability at 72 h [10] was 80%, the viability at 72 h [11] was 82% and the viability at 72 h [12] was 80%. The “inhibition (INH)” value [13] was 38.5%, the “inhibition (INH)” value [14] was 44.6% and the “inhibition (INH)” value [15] was 32.8%. For the same compound, the solubility [16] was “soluble”.

Compound `CC(C)N=C=S` [ISOPROPYL ISOTHIOCYANATE] has a viability at 72 h [1] of 93%, a viability at 72 h [2] of 77% and a viability at 72 h [3] of 77%. The viability at 72 h [4] was 93%, the viability at 72 h [5] was 77% and the viability at 72 h [6] was 77%. For the same compound, the “inhibition (INH)” value [7] was 57.9%, the “inhibition (INH)” value [8] was 18.6% and the “inhibition (INH)” value [9] was 81.9%. For the same compound, the viability at 72 h [10] was 80%, the viability at 72 h [11] was 82% and the viability at 72 h [12] was 80%. For the same compound, the “inhibition (INH)” value [13] was 32.9%, the “inhibition (INH)” value [14] was 45.7% and the “inhibition (INH)” value [15] was 9.7%. The solubility [16] was “soluble”.
